Measured values as given in ChEMBL document CHEMBL4270658, “Synthesis, in vitro and in vivo biological evaluation, COX-1/2 inhibition and molecular docking study of indole-N-acylhydrazone derivatives” (Bioorg Med Chem, 2018).
Calls of active or inactive are those of the source. No cut-off for these calls is given here.

How the values were obtained:
Splenocyte [1] = test: Immunomodulatory activity in BALB/c mouse splenocytes assessed as inhibition of concanavalin A-induced lymphocyte proliferation by measuring [methyl-3H]-thymidine uptake at 50 uM after 48 hrs; assay type: functional
Method in brief: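 BALB/c splenocytes (5×10⁶ cells/well) in DMEM, triplicate, with concanavalin A (2 μg mL⁻¹) ± compound 48 h at 37 °C, 5% CO₂, then 1 μCi [methyl-³H]thymidine for 12 h; inhibition from thymidine uptake relative to control; dexamethasone positive control.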

[2] = Cytotoxicity against mouse J774 macrophages after 72 hrs by Alamar Blue assay; assay type: cell-based
Mus musculus [3] = test: Antiinflammatory activity in carrageenan-induced Swiss mouse assessed as inhibition of paw edema at 10 mg/kg, po pretreated for 1 hr followed by carrageenan challenge measured after 6 hrs by plethysmometric method; assay type: functional
Mus musculus [4] = test: Antiinflammatory activity in carrageenan-induced Swiss mouse assessed as inhibition of paw edema at 10 mg/kg, po pretreated for 1 hr followed by carrageenan challenge measured after 2 hrs by plethysmometric method; assay type: functional
Splenocyte [5] = test: Antiinflammatory activity in BALB/c mouse splenocytes assessed as increase of IL-4 level at 11 uM after 24 to 48 hrs by cytometric bead array method; assay type: functional, cell-based
Method in brief: (§1)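 Splenocytes from female BALB/c mice (6–8 weeks) isolated on Ficoll-Paque (1.076 g/mL), viability >98% by trypan blue; cultured with 11 μM compound for 24 and 48 h. Supernatant cytokines measured by cytometric bead array on flow cytometer; two independent experiments in triplicate.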

[6] = biological target: T1, Prostaglandin G/H synthase 2 (Homo sapiens, UniProt P35354); test: Inhibition of recombinant N-terminal His6-tagged human COX-2 expressed in Baculovirus infected Sf21 cells using arachidonic acid as substrate preincubated for 5 mins followed by substrate addition measured after 1 hr; assay type: cell-based
T1 sequence (P35354 whole entry): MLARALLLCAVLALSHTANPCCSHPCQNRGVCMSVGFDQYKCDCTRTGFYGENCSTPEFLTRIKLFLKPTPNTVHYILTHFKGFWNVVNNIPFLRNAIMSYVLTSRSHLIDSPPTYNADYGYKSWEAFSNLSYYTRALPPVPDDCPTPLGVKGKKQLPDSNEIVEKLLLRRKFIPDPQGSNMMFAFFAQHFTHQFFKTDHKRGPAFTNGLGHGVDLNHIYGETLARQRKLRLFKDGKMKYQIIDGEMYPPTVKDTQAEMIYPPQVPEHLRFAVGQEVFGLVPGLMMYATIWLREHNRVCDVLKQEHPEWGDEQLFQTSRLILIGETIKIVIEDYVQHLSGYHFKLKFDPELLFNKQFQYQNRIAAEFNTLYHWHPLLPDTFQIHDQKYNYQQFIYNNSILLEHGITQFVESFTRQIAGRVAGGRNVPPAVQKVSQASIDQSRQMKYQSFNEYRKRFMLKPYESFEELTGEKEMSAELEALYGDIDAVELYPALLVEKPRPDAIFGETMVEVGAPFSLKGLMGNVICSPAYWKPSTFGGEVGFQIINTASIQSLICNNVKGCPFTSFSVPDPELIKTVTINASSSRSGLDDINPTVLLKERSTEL

Mus musculus [7] = test: Acute toxicity in Swiss mouse assessed as effect on hematocrit levels at 2000 mg/kg, po (reference value: 74.7 +/- 6.05%); assay type: organism-based; settings: in vivo
Mus musculus [8] = test: Acute toxicity in Swiss mouse assessed as occurence of irritability at 2000 mg/kg, po after 1 hr; assay type: organism-based; settings: in vivo
Method in brief: (§2)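 Fixed-dose stepwise procedure following OECD acute oral toxicity guidelines; groups of 3 Swiss Mus musculus mice (20–35 g) dosed orally at 2000 mg kg⁻¹ and observed for clinical signs of pain, suffering and impending death. Test run in duplicate. Animals kept at 22 ± 3 °C, 12 h light/dark, free food and water.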

Mus musculus [9] = test: Acute toxicity in Swiss mouse assessed as effect on blood cell levels at 2000 mg/kg, po (reference value: 13.0 +/- 0.9 10^6/mm3); assay type: organism-based; settings: in vivo
Mus musculus [10] = test: Acute toxicity in Swiss mouse assessed as effect on leukocyte level at 2000 mg/kg, po (reference value: 10.8 +/- 6.25 10^3/mm3); assay type: organism-based; settings: in vivo
[11] = biological target: T2, Prostaglandin G/H synthase 1 (Ovis aries, UniProt P05979); test: Inhibition of ovine COX-1 using arachidonic acid as substrate preincubated for 5 mins followed by substrate addition measured after 1 hr
T2 sequence (P05979 whole entry): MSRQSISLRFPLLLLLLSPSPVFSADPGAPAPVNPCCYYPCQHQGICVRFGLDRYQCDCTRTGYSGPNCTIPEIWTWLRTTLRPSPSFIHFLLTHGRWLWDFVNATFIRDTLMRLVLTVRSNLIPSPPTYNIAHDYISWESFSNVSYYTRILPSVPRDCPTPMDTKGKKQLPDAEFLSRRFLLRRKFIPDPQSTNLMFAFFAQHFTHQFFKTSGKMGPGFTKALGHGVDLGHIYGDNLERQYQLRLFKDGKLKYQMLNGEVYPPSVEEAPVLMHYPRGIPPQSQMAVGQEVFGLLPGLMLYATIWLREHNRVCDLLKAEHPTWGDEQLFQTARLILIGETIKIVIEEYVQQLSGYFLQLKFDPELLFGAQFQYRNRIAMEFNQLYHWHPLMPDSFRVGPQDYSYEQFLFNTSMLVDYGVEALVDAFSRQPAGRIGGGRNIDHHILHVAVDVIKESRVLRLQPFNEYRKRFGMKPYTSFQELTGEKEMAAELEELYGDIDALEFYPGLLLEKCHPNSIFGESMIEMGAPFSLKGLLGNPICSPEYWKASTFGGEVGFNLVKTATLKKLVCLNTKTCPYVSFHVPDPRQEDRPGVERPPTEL

Splenocyte [12] = test: Antiinflammatory activity in BALB/c mouse splenocytes assessed as increase of IL-10 level at 11 uM after 24 to 48 hrs by cytometric bead array method; assay type: functional, cell-based; method in brief: as §1
Mus musculus [13] = test: Acute toxicity in Swiss mouse assessed as effect on hemoglobin levels at 2000 mg/kg, po (reference value: 14.5 +/- 0.6 g/dl); assay type: organism-based; settings: in vivo
Mus musculus [14] = test: Antiinflammatory activity in carrageenan-induced Swiss mouse assessed as inhibition of paw edema at 15 mg/kg, po pretreated for 1 hr followed by carrageenan challenge measured after 6 hrs by plethysmometric method; assay type: functional
Splenocyte [15] = test: Antiinflammatory activity in BALB/c mouse splenocytes assessed as decrease of IL-6 level at 11 uM after 24 hrs by cytometric bead array method; assay type: functional, cell-based; method in brief: as §1
Mus musculus [16] = test: Antiinflammatory activity in carrageenan-induced Swiss mouse assessed as inhibition of paw edema at 60 mg/kg, po pretreated for 1 hr followed by carrageenan challenge measured after 6 hrs by plethysmometric method; assay type: functional
Mus musculus [17] = test: Antiinflammatory activity in carrageenan-induced Swiss mouse assessed as inhibition of paw edema at 60 mg/kg, po pretreated for 1 hr followed by carrageenan challenge measured after 1 hr by plethysmometric method; assay type: functional
[18] = Selectivity index, ratio of IC50 for ovine COX-1 to IC50 for recombinant N-terminal His6-tagged human COX-2
Method in brief: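 COX-1 or COX-2 in 100 mM Tris-HCl pH 8.0 with hematin, compound (in DMSO, 1.5–100 μM) preincubated 5 min at room temperature; started with arachidonic acid plus TMPD, absorbance at 610 nm after 1 h; triplicate; IC50 calculated, selectivity index from COX-1 and COX-2 IC50s.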

Mus musculus [19] = test: Acute toxicity in Swiss mouse assessed as occurence of ptosis at 2000 mg/kg, po after 1 hr; assay type: organism-based; settings: in vivo; method in brief: as §2
Mus musculus [20] = test: Acute toxicity in Swiss mouse assessed as effect on mean corpuscular hemoglobin level at 2000 mg/kg, po (reference value: 11.16 +/- 0.53 pg); assay type: organism-based; settings: in vivo
Splenocyte [21] = test: Antiinflammatory activity in BALB/c mouse splenocytes assessed as inhibition of IFNgamma level at 11 uM after 24 to 48 hrs by cytometric bead array method; assay type: functional, cell-based; method in brief: as §1
Splenocyte [22] = test: Antiinflammatory activity in BALB/c mouse splenocytes assessed as inhibition of TNFalpha level at 11 uM after 24 to 48 hrs by cytometric bead array method; assay type: functional, cell-based; method in brief: as §1
Mus musculus [23] = test: Acute toxicity in Swiss mouse assessed as mortality at 2000 mg/kg, po; assay type: organism-based; settings: in vivo; method in brief: as §2
Splenocyte [24] = test: Antiinflammatory activity in BALB/c mouse splenocytes assessed as inhibition of IL-2 level at 11 uM after 24 to 48 hrs by cytometric bead array method; assay type: functional, cell-based; method in brief: as §1
Mus musculus [25] = test: Antiinflammatory activity in carrageenan-induced Swiss mouse assessed as inhibition of paw edema at 30 mg/kg, po pretreated for 1 hr followed by carrageenan challenge measured after 1 hr by plethysmometric method; assay type: functional
Splenocyte [26] = test: Antiinflammatory activity in BALB/c mouse splenocytes assessed as inhibition of IFNgamma-induced nitric oxide production at 11 uM after 24 to 48 hrs by Griess method; assay type: functional, cell-based
Mus musculus [27] = test: Acute toxicity in Swiss mouse assessed as effect on mean corpuscular volume at 2000 mg/kg, po (reference value: 57.3 +/- 3.01 […]); assay type: organism-based; settings: in vivo
Mus musculus [28] = test: Antiinflammatory activity in carrageenan-induced Swiss mouse assessed as inhibition of paw edema at 30 mg/kg, po pretreated for 1 hr followed by carrageenan challenge measured after 5 hrs by plethysmometric method; assay type: functional
Mus musculus [29] = test: Acute toxicity in Swiss mouse assessed as effect on mean corpuscular hemoglobin concentration level at 2000 mg/kg, po (reference value: 19.5 +/- 0.94%); assay type: organism-based; settings: in vivo
Mus musculus [30] = test: Antiinflammatory activity in carrageenan-induced Swiss mouse assessed as paw volume at 60 mg/kg, po pretreated for 1 hr followed by carrageenan challenge measured after 1 hr by plethysmometric method (reference value: 59.39 +/- 10.59 […]); assay type: functional
Mus musculus [31] = test: Antiinflammatory activity in carrageenan-induced Swiss mouse assessed as inhibition of paw edema at 30 mg/kg, po pretreated for 1 hr followed by carrageenan challenge measured after 6 hrs by plethysmometric method; assay type: functional

SMILES | inhibition at 50 µM (Splenocyte [1]) [%] | CC50 at 72 h [2] [µM] | IC50 [6] [µM] | Activity (Mus musculus [7]) [%] | Activity (Mus musculus [8]) | Activity (Mus musculus [9]) [×10⁶ /mm3] | Activity (Mus musculus [10]) [×10³ /mm3] | IC50 [11] [µM] | Activity (Mus musculus [13]) [g/dL] | inhibition in vivo at 60 mg/kg (Mus musculus [16]) [%] | Ratio IC50 [18] | Activity (Mus musculus [19]) | Activity (Mus musculus [20]) [pg] | Activity (Mus musculus [23]) | Activity (Mus musculus [27]) [fL] | Activity (Mus musculus [29]) [%] | also measured
N#CCC(=O)N/N=C/c1c[nH]c2ccc(Cl)cc12 | 1.8 | 76.9 |  |  |  |  |  |  |  |  |  |  |  |  |  |  | 
Cc1cccc2c(/C=N/NC(=O)CC#N)c[nH]c12 | 52.2 | 146 |  |  |  |  |  |  |  |  |  |  |  |  |  |  | 
N#CCC(=O)N/N=C/c1c[nH]c2ncccc12 | 52.4 | 107 |  |  |  |  |  |  |  |  |  |  |  |  |  |  | 
COc1ccc2c(c1)c(CC(=O)O)c(C)n2C(=O)c1ccc(Cl)cc1 [INDOMETHACIN] |  |  |  |  |  |  |  |  |  |  |  |  |  |  |  |  | inhibition in vivo at 10 mg/kg (Mus musculus [3]): 84.1%; inhibition in vivo at 10 mg/kg (Mus musculus [4]): 72.4%
N#CCC(=O)N/N=C/c1c[nH]c2ccccc12 | 50.7 | 150 | 1.02 | 42.5 | Non-Toxic | 8.1 | 3.6 | 1.54 | 13.6 | 92.5 | 1.51 | Non-Toxic | 17.05 | Non-Toxic | 51.5 | 33.8 | Activity (Splenocyte [5]): Active; Activity (Splenocyte [12]): Active; inhibition in vivo at 15 mg/kg (Mus musculus [14]): 67%; Activity (Splenocyte [15]): inactive; inhibition in vivo at 60 mg/kg (Mus musculus [17]): 74.3%; inhibition (Splenocyte [21]): Active; inhibition (Splenocyte [22]): inactive; inhibition (Splenocyte [24]): Active; inhibition in vivo at 30 mg/kg (Mus musculus [25]): 88.9%; inhibition (Splenocyte [26]): Active; inhibition in vivo at 30 mg/kg (Mus musculus [28]): 100%
N#CCC(=O)N/N=C/c1c[nH]c2ccc(Br)cc12 | 62.7 | 144 | 0.25 | 57.6 | Non-Toxic | 8.4 | 5.9 | 0.18 | 14.1 | 66.3 | 0.72 | Non-Toxic | 16.8 | Non-Toxic | 53.6 | 32.9 | Activity (Mus musculus [30]): 48.33 mL; inhibition in vivo at 30 mg/kg (Mus musculus [31]): 61.8%
